Experimental data taken from ChEMBL document CHEMBL3407422, “2-(2-oxo-morpholin-3-yl)-acetamide derivatives as broad-spectrum antifungal agents” (J Med Chem, 2015).
≈ marks a conversion by molar mass, not a printed value.

The compounds below were run on Candida albicans (assay: Antifungal activity against Candida albicans SC5314 after 24 hrs).
Format: functional
Outline: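 Overnight YPD cultures diluted in PBS (1/200 for C. albicans, 1/400 for C. glabrata). Cells treated with compound, or 2.5% DMSO as solvent control, for 24 h at 37 °C. CFUs then counted; MFC is the concentration giving 99% killing of the inoculum.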

Row | SMILES | MFC99 [µg/mL]
1 | CCN1C(CC(=O)Nc2ccc(C(C)C)cc2)C(=O)OC(C)(C)C1(C)C (stereo not given) | >25
2 | CCN1CC(C)(C)OC(=O)C1CC(=O)Nc1ccccn1 (stereo not given) | >50
3 | CCN1CC(C)(C)OC(=O)C1CC(=O)Nc1ccncc1 (stereo not given) | >50
4 | CC(C)c1ccc(NC(=O)CC2C(=O)OC(C)(C)CN2c2ccccc2)cc1 (stereo not given) | >50
5 | CCN1CC(C)(C)OC(=O)C1CC(=O)NCc1ccco1 (stereo not given) | 50 (≈ 170 µM)
6 | CCN1CC(CC)(CC)OC(=O)C1CC(=O)Nc1ccc(C(C)C)cc1 (stereo not given) | >25
7 | CCN1CCOCC1CC(=O)Nc1ccc(C(C)C)cc1 (stereo not given) | >50
8 | CCN1CC(C)(C)OC(=O)C1C(C)(C)C(=O)Nc1ccc(C(C)C)cc1 (stereo not given) | >50
9 | C[C@@H]1[C@H](O)[C@@H](C)/C=C/C=C/C=C/C=C/C=C/C=C/C=C/[C@H](O[C@@H]2O[C@H](C)[C@@H](O)[C@H](N)[C@@H]2O)C[C@@H]2O[C@](O)(C[C@@H](O)C[C@@H](O)[C@H](O)CC[C@@H](O)C[C@@H](O)CC(=O)O[C@H]1C)C[C@H](O)[C@H]2C(=O)O [AMPHOTERICIN B] | 1.6 (≈ 1.73 µM)
10 | CCN1CC(C)(C)OC(=O)C1CC(=O)Nc1ccnn1C (stereo not given) | >50
11 | CC(C)c1ccc(NC(=O)CC2C(=O)OC(C)(C)CN2C2CCCC2)cc1 (stereo not given) | >25
12 | CCN1CC(C)(C)OC(=O)C1CC(=O)NCc1ccccc1Cl (stereo not given) | 25 (≈ 73.8 µM)
13 | CCN1CC(C)(C)OC(=O)C1CC(=O)N1CCOCC1 (stereo not given) | >50
14 | CC(C)c1ccc(NC(=O)CC2C(=O)OC(C)(C)CN2CC(F)(F)F)cc1 (stereo not given) | >25
15 | CC(C)c1ccc(NC(=O)CC2C(=O)OC(C)(C)CN2C)cc1 (stereo not given) | >25
16 | CCN1CC(C)(C)OC(=O)C1CC(=O)NCc1ccc(Cl)c(Cl)c1 (stereo not given) | 12.5 (≈ 33.5 µM)
17 | CCN1CC(C)(C)OC(=O)C1CC(=O)NCc1cccc(C)c1 (stereo not given) | 12.5 (≈ 39.3 µM)
18 | CC(C)c1ccc(NC(=O)CC2C(=O)OC(C)(C)CN2CCF)cc1 (stereo not given) | >25
19 | CCN1CC(C)(C)OC(=O)C1CC(=O)NCc1ccccc1 (stereo not given) | 12.5 (≈ 41.1 µM)
20 | CCN1CC(C)(C)OC(=O)C1CC(=O)Nc1ccncn1 (stereo not given) | >50

Row | SMILES | MFC99 [µg/mL]
21 | CCN1CC(C)(C)OC(=O)C1CC(=O)Nc1cccnc1 (stereo not given) | >50
22 | CCN1CC(C)(C)OC(=O)C1CC(=O)NCc1cccs1 (stereo not given) | 25 (≈ 80.5 µM)
23 | CC(C)c1ccc(NC(=O)CC2C(=O)OC(C)(C)CN2C2CC2)cc1 (stereo not given) | >25
24 | CCN1CC(C)(C)OC(=O)C1CC(=O)NCCC(C)(C)C (stereo not given) | 25 (≈ 83.8 µM)
25 | CCN1CC(C)(C)OC(=O)C1CC(=O)NCc1cccc(OC)c1 (stereo not given) | 25 (≈ 74.8 µM)
26 | CC(C)c1ccc(NC(=O)CC2C(=O)OC(C)(C)CN2C(C)C)cc1 (stereo not given) | >25
27 | CCNC(=O)CC1C(=O)OC(C)(C)CN1CC (stereo not given) | 50 (≈ 206 µM)
28 | CCN1CC(C)(C)OC(=O)C1CC(=O)NCC1CCCCC1 (stereo not given) | 25 (≈ 80.5 µM)
29 | CC(C)c1ccc(NC(=O)CC2C(=O)OC(C)(C)CN2Cc2ccccc2)cc1 (stereo not given) | >50
30 | CCN1CC(C)(C)OC(=O)C1CC(=O)NCCc1ccccc1 (stereo not given) | 25 (≈ 78.5 µM)
31 | CCN1CC(C)(C)OC(=O)C1CC(=O)Nc1c(C)noc1C (stereo not given) | >50
32 | CCCN1CC(C)(C)OC(=O)C1CC(=O)Nc1ccc(C(C)C)cc1 (stereo not given) | >25
33 | CCN1CC(C)(C)OC(=O)C1CC(=O)NC1CCCCC1 (stereo not given) | 50 (≈ 169 µM)
34 | CCCNC(=O)CC1C(=O)OC(C)(C)CN1CC (stereo not given) | 25 (≈ 97.5 µM)
35 | CCN1CC(C)(C)OC(=O)C1CC(=O)NC1CCCC1 (stereo not given) | 50 (≈ 177 µM)
36 | CC(=O)N1CC(C)(C)OC(=O)C1CC(=O)Nc1ccc(C(C)C)cc1 (stereo not given) | >25
37 | CCN1CC(C)(C)OC(=O)C1CC(=O)NCc1cccc(C(F)(F)F)c1 (stereo not given) | 25 (≈ 67.1 µM)
38 | CCN1CC(C)(C)OC(=O)C1CC(=O)Nc1ccc2scnc2c1 (stereo not given) | >50
39 | CC(C)c1ccc(NC(=O)CC2C(=O)OC(C)(C)CN2S(C)(=O)=O)cc1 (stereo not given) | >25
40 | CCN1CC(C)(C)OC(=O)C1CC(=O)N(C)c1ccccc1 (stereo not given) | >50
